According to ChEMBL document CHEMBL1134684, “Phenoxypropoxybiguanides, prodrugs of DHFR-inhibiting diaminotriazine antimalarials” (J Med Chem, 2001):
Values after ≈ are worked out from the molar mass of the structure shown.

Legend:
[1] = In vivo antimalarial activity against Plasmodium berghei in mice (Mus musculus) after 6 days; assay type: functional; conditions: 144 h
Outline: (§1)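 Male or female CD-1 mice (4-5 weeks, 20-25 g) infected ip on day 0 with 5 × 10⁴ P. berghei KBG-173 parasitized erythrocytes. Oral doses in 0.5% hydroxyethylcellulose/0.1% Tween-80, given bid 6 h apart on days 3, 4 and 5, computed as free base. Giemsa-stained tail-blood smears on day 6 give % infected RBC. ED90 is the dose reducing parasitemia to 10% of untreated infected controls.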

Mus musculus [2] = species on record: Mus musculus; assay: Dose required for 100%, 31 day survival of Plasmodium berghei inoculated mice (Mus musculus).; assay type: ADME, organism-based; conditions: in vivo, 744 h
Outline: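 Same mouse P. berghei KBG-173 model, with ip infection on day 0 and oral bid treatment on days 3, 4 and 5. The experiment runs 31 days. The complete survival dose is the dose at which all animals are alive on day 31.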

Mus musculus [3] = species on record: Mus musculus; assay: Dose needed to increase the 100% survival of treated animals (mouse), to twice the number of days; assay type: ADME, organism-based; conditions: in vivo
Plasmodium falciparum [4] = assay: In vitro antimalarial activity against Plasmodium falciparum K1; assay type: functional
Outline: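 K1 parasites synchronized with 5% sorbitol. Drugs in methanol or DMSO, 2-fold serially diluted. Cultures at 2% hematocrit and 0.5% parasitemia (>95% rings) in 10% human serum under 5% O₂/5% CO₂/90% N₂ at 37.5 °C for 24-30 h. Romanowsky-stained thick films scored. MIC is the lowest concentration preventing >90% maturation to normal schizonts.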

Plasmodium falciparum [5] = assay: In vitro antimalarial activity against Plasmodium falciparum W2; assay type: functional, organism-based
Outline: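 Chloroquine-, quinine-, sulfadoxine- and pyrimethamine-resistant Indochina W-2 clone tested in a semiautomated microdilution assay. Graded drug concentrations incubated 66 h in medium with physiological folic acid. Read-out is inhibition of radiolabeled hypoxanthine incorporation.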

Mus musculus [6] = species on record: Mus musculus; assay: Dose required by the animals(mouse) to survive after 31 days; assay type: ADME, organism-based; conditions: in vivo, 744 h
Outline: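 P. berghei KBG-173 in male or female CD-1 mice (4-5 weeks, 20-25 g), infected ip on day 0 with 5 × 10⁴ parasitized erythrocytes. Oral doses in 0.5% hydroxyethylcellulose/0.1% Tween-80 (10 mL/kg, free base), bid 6 h apart on days 3-5. Experiment run 31 days; complete survival dose = dose at which all animals survive to day 31.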

Mus musculus [7] = assay: Compound was tested in vivo for antimalarial activity against Plasmodium berghei in mice (Mus musculus) after 6 days of administration (ED90 is the dose necessary to reduce the percentage of infected cells to 10% of the level found in the infected untreated controls); assay type: functional; conditions: 144 h; outline: as §1

Row | Structure (SMILES) | ED90 [1] [mg/kg] | Dose (Mus musculus [2]) [mg/kg] | ED (Mus musculus [3]) [mg/kg] | IC90 (Plasmodium falciparum [4]) [ng/mL] | IC50 (Plasmodium falciparum [5]) [ng/mL] | also measured
1 | N=C(NOCCCOc1cc(Cl)c(Cl)cc1Cl)NC(=N)NC1CCCCC1 | > 256 | 470 | 275 | – | – | –
2 | CC1(C)N=C(N)N=C(N)N1OCCCOc1cc(F)c(F)cc1F.Cl | – | – | – | 0.94 | 0.032 | –
3 | CC1(C)NC(N)=NC(=N)N1OCCCOc1ccc(Cl)cc1Cl | – | – | – | 1.67 (≈ 4.64 nM) | 0.0379 (≈ 0.105 nM) | –
4 | COc1cc(OCCCON2C(N)=NC(N)=NC2(C)C)cc(OC)c1OC.Cl | – | – | – | 1.25 | 0.211 | –
5 | CC1(C)N=C(N)N=C(N)N1OCCCOc1ccc2ccccc2c1.Cl | – | – | – | 1.56 | 0.0333 | –
6 | CCc1nc(N)nc(N)c1-c1ccc(Cl)cc1 [PYRIMETHAMINE] | – | – | – | 1740 (≈ 7020 nM) | – | Complete survival dose (Mus musculus [6]): 400 mg/kg; ED90 (Mus musculus [7]): 1.2 mg/kg
7 | Cc1ccc(OCCCON/C(N)=N/C(N)=N/C(C)C)cc1C.Cl | > 128 | – | > 128 | – | – | –
8 | CC(C)/N=C(N)/N=C(\N)NOCCCOc1cccc(C(F)(F)F)c1.Cl | 27 | 140 | 73 | – | – | –
9 | CC1(C)N=C(N)N=C(N)N1OCCCSc1ccc(F)cc1.Cl | – | – | – | 1.25 | 0.0222 | –
10 | CC(C)/N=C(N)/N=C(\N)NOCCCOc1cccc2ccccc12.Cl | > 256 | 495 | 185 | – | – | –
11 | CC(C)/N=C(N)/N=C(\N)NOCCCOc1ccc(F)cc1 | < 16 | 90 | 30 | – | – | –
12 | CC(C)/N=C(N)/N=C(\N)NOCCCSc1ccc(Cl)cc1 | 73 | 182 | 112 | – | – | –
13 | CC1(C)N=C(N)N=C(N)N1OCCc1cccc(C(F)(F)F)c1.Cl | – | – | – | 40 | 0.184 | –
14 | COc1ccc(OCCCON2C(N)=NC(N)=NC2(C)C)cc1.Cl | – | – | – | 0.32 | 0.0342 | –
15 | CC1(C)N=C(N)N=C(N)N1OCCCSc1ccc(Cl)cc1 | – | – | – | 2.08 (≈ 6.08 nM) | 0.0288 (≈ 0.0842 nM) | –
16 | CC(C)/N=C(N)/N=C(\N)NOCCCOc1cc(F)c(F)cc1F.Cl | 18 | 128 | 71 | – | – | –
17 | N=C1N=C(N)NC2(CCCCC2)N1OCCCOc1cc(Cl)c(Cl)cc1Cl | – | – | – | 66.7 (≈ 153 nM) | 0.113 (≈ 0.26 nM) | –
18 | CC(C)/N=C(N)/N=C(\N)NOCCCOc1ccc(C(C)(C)C)cc1.Cl | > 128 | 1480 | 460 | – | – | –
19 | CC(C)NC(=N)NC(=N)NOCCCOc1ccc(Cl)c(Cl)c1 | < 16 | 33 | 16 | – | – | –
20 | CC(C)/N=C(N)/N=C(\N)NOCCCOc1ccc(Br)cc1 | < 32 | 135 | 64 | – | – | –
21 | CC1(C)N=C(N)N=C(N)N1OCCCOc1ccc(F)c(F)c1.Cl | – | – | – | 0.38 | 0.0332 | –
22 | COc1ccc(OCCCO/N=C(N)/N=C(\N)NC(C)C)cc1.Cl | > 128 | – | > 128 | – | – | –
23 | CC(C)/N=C(N)/N=C(\N)NOCCCOc1ccc(F)cc1F.Cl | > 128 | – | > 128 | – | – | –
24 | CC1(C)N=C(N)N=C(N)N1OCCCOc1ccc(F)cc1.Cl | – | – | – | 0.63 | – | –
25 | CC(C)/N=C(N)/N=C(\N)NOCCCOc1cc(F)cc(F)c1F.Cl | 74 | 180 | 107 | – | – | –
26 | CC(C)/N=C(N)/N=C(\N)NOCCCOc1ccc2ccccc2c1.Cl | < 128 | – | < 128 | – | – | –
27 | Cc1cccc(OCCCON2C(N)=NC(N)=NC2(C)C)c1.Cl | – | – | – | 0.37 | 0.0416 | –
28 | CCN(CC)CCCC(C)Nc1ccnc2cc(Cl)ccc12 (centres undefined) [CHLOROQUINE] | – | – | – | – | – | Complete survival dose (Mus musculus [6]): 256 mg/kg; ED90 (Mus musculus [7]): 3 mg/kg

Row | Structure (SMILES) | ED90 [1] [mg/kg] | Dose (Mus musculus [2]) [mg/kg] | ED (Mus musculus [3]) [mg/kg] | IC90 (Plasmodium falciparum [4]) [ng/mL] | IC50 (Plasmodium falciparum [5]) [ng/mL] | also measured
29 | CC1(C)N=C(N)N=C(N)N1OCCOc1cc(Cl)c(Cl)cc1Cl | – | – | – | 40 (≈ 105 nM) | 0.278 (≈ 0.73 nM) | –
30 | CC1(C)N=C(N)N=C(N)N1OCCCOc1ccc(Br)cc1.Cl | – | – | – | 0.4 | – | –
31 | CC1(C)N=C(N)N=C(N)N1OCCCOc1ccc(F)cc1F.Cl | – | – | – | 0.42 | 0.0285 | –
32 | CC(C)/N=C(N)/N=C(\N)NOCc1ccc(Cl)c(Cl)c1 | < 8 | 32 | 22 | – | – | –
33 | Cc1ccc(SCCCON/C(N)=N/C(N)=N/C(C)C)cc1.Cl | 92 | 265 | 117 | – | – | –
34 | CC(C)/N=C(N)/N=C(\N)NOCCCOc1ccccc1.Cl | 124 | 540 | 165 | – | – | –
35 | Cc1cc(OCCCON2C(N)=NC(N)=NC2(C)C)ccc1C(C)C.Cl | – | – | – | 11.7 | 0.0719 | –
36 | Cc1ccc(OCCCON/C(N)=N/C(N)=N/C(C)C)cc1.Cl | 113 | 445 | 265 | – | – | –
37 | CC(C)NC(=N)NC(=N)NOCCCOc1ccc(Cl)cc1 | < 16 | 79 | 26 | – | – | –
38 | CC1(C)N=C(N)N=C(N)N1OCCCOc1ccc(Cl)cc1 | – | – | – | 0.63 (≈ 1.93 nM) | – | –
39 | CC(C)NC(=N)NC(=N)NOCCCOc1cc(Cl)c(Cl)cc1Cl | < 16 | 76 | 30 | – | – | –
40 | CC(C)/N=C(N)/N=C(\N)NOCCCOc1ccc(Cl)cc1Cl | 17 | 64 | 28 | – | – | –
41 | CCCCCCCCCC1N=C(N)N=C(N)N1OCCCOc1cc(Cl)c(Cl)cc1Cl (centres undefined) | – | – | – | > 640 | > 0.5 | –
42 | CCc1ccc(OCCCO/N=C(N)/N=C(\N)NC(C)C)cc1.Cl | 96 | 505 | 158 | – | – | –
43 | CC(C)/N=C(N)/N=C(\N)NOCCCSc1ccc(F)cc1.Cl | 70 | 183 | 109 | – | – | –
44 | Cc1cc(C)c(C)c(OCCCON/C(N)=N/C(N)=N/C(C)C)c1.Cl | < 128 | – | > 128 | – | – | –
45 | CC(C)/N=C(N)/N=C(\N)NOCCCSc1cc(Cl)ccc1Cl | < 128 | – | > 128 | – | – | –
46 | CC(C)/N=C(N)/N=C(\N)NOCCCOc1ccc(F)c(F)c1.Cl | < 16 | 77 | 27 | – | – | –
47 | CC1(C)N=C(N)N=C(N)N1OCCCOc1cccc(C(F)(F)F)c1.Cl | – | – | – | 2.5 | 0.0299 | –
48 | CC1(C)N=C(N)N=C(N)N1OCCCOc1cc(Cl)c(Cl)cc1Cl | – | – | – | 1.43 (≈ 3.62 nM) | 0.047 (≈ 0.119 nM) | –
49 | Cc1cc(OCCCON/C(N)=N/C(N)=N/C(C)C)ccc1C(C)C.Cl | < 128 | – | 128 | – | – | –
50 | CC1(C)N=C(N)N=C(N)N1c1ccc(Cl)cc1 [CYCLOGUANIL] | – | – | – | 152 (≈ 604 nM) | > 0.5 | –
51 | CC1(C)N=C(N)N=C(N)N1OCCCOc1ccc([N+](=O)[O-])cc1.Cl | – | – | – | 0.32 | 0.0299 | –
52 | CC1(C)N=C(N)N=C(N)N1OCCCOc1cc(F)cc(F)c1F.Cl | – | – | – | 0.63 | 0.0301 | –
53 | Cc1cccc(OCCCON/C(N)=N/C(N)=N/C(C)C)c1.Cl | > 128 | – | > 128 | – | – | –
54 | Cc1ccc(OCCCON/C(N)=N/C(N)=N/C(C)C)c(C)c1.Cl | 120 | 235 | 170 | – | – | –
55 | CC1(C)N=C(N)N=C(N)N1OCCCSc1cc(Cl)ccc1Cl | – | – | – | 2.08 (≈ 5.53 nM) | 0.0254 (≈ 0.0675 nM) | –
